Assay results published in ChEMBL document CHEMBL1148214, “In-vitro cytotoxic activities of the major bromophenols of the red alga Polysiphonia lanosa and some novel synthetic isomers” (J Nat Prod, 2004).
The source made the active and inactive calls. The calls are words filed in the database; no cut-off is given here.

Experiments:
DLD-1 [1] = assay: Cytotoxicity against human DLD1 cells after 96 hrs by MTT assay; type: functional, cell-based; set-up: unit not given here
How it was run: (§1)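 DLD-1 or HCT-116 cells in RPMI 1640 with 10% FCS, seeded at 1 × 10^4 cells mL-1 and incubated overnight at 37 °C, 5% CO2. Continuous 4-day drug exposure, drug in DMSO (max 0.1%), 8 wells per concentration. MTT 0.5 mg mL-1 for 4 h; formazan in DMSO read at 550 nm. IC50 taken as 50% growth inhibition versus control; 5FU positive control; triplicate.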

DLD-1 [2] = assay: Cell cycle arrest in human DLD1 cells assessed as accumulation at S phase at 5 umol after 72 hrs by flow cytometry; type: functional
How it was run: (§2)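 DLD-1 cells seeded at 5 × 10^4 cells mL-1 and grown 24 h at 37 °C, then exposed to drug for 72 h. Harvested by trypsinisation, fixed in 70% EtOH, suspended in PBS pH 7.3, RNase-treated and stained with propidium iodide for 30 min at 37 °C. DNA content measured by flow cytometry on 10 000 cells; percentage of cells in each cycle phase calculated.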

DLD-1 [3] = assay: Cell cycle arrest in human DLD1 cells assessed as accumulation at G2/M phase at 10 umol after 72 hrs by flow cytometry; type: functional; how it was run: as §2
DLD-1 [4] = assay: Cell cycle arrest in human DLD1 cells assessed as accumulation at G2/M phase at 2.5 umol after 72 hrs by flow cytometry; type: functional; how it was run: as §2
DLD-1 [5] = assay: Cytotoxicity against human DLD1 cells after 24 hrs by MTT assay; type: functional, cell-based
How it was run: (§3)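 DLD-1 cells seeded at 1 × 10^4 cells mL-1 and incubated overnight at 37 °C, 5% CO2. Drug was in DMSO (max 0.1% final) diluted in medium, 8 wells per concentration. After 1, 3 or 24 h the drug was removed, cells washed twice and grown in fresh medium to 4 days total. MTT at 0.5 mg mL-1 for 4 h; formazan dissolved in DMSO, absorbance read at 550 nm. IC50 determined relative to control survival; triplicate experiments.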

DLD-1 [6] = assay: Cell cycle arrest in human DLD1 cells assessed as accumulation at G0/G1 phase at 5 umol after 72 hrs by flow cytometry; type: functional; how it was run: as §2
DLD-1 [7] = assay: Cytotoxicity against human DLD1 cells after 1 hr by MTT assay; type: functional, cell-based; how it was run: as §3
DLD-1 [8] = assay: Cell cycle arrest in human DLD1 cells assessed as accumulation at S phase at 2.5 umol after 72 hrs by flow cytometry; type: functional; how it was run: as §2
DLD-1 [9] = assay: Cytotoxicity against human DLD1 cells after 3 hrs by MTT assay; type: functional, cell-based; how it was run: as §3
DLD-1 [10] = assay: Cell cycle arrest in human DLD1 cells assessed as accumulation at G0/G1 phase at 10 umol after 72 hrs by flow cytometry; type: functional; how it was run: as §2
DLD-1 [11] = assay: Cell cycle arrest in human DLD1 cells assessed as accumulation at S phase at 10 umol after 72 hrs by flow cytometry; type: functional; how it was run: as §2
DLD-1 [12] = assay: Cytotoxicity against human DLD1 cells at 8 umol after 96 hrs by MTT assay; type: functional, cell-based
How it was run: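 DLD-1 cells exposed continuously for 4 days to drug at 8 µmol in DMSO-containing medium (max 0.1% DMSO). Survival measured by MTT at 0.5 mg mL-1 for 4 h, formazan read at 550 nm, and expressed as percentage of mean control absorbance.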

HCT-116 = assay: Cytotoxicity against human HCT116 cells after 96 hrs by MTT assay; type: functional, cell-based; how it was run: as §1
DLD-1 [13] = assay: Cell cycle arrest in human DLD1 cells assessed as accumulation at G2/M phase at 5 umol after 72 hrs by flow cytometry; type: functional; how it was run: as §2
DLD-1 [14] = assay: Cell cycle arrest in human DLD1 cells assessed as accumulation at G0/G1 phase at 2.5 umol after 72 hrs by flow cytometry; type: functional; how it was run: as §2

Row | SMILES | IC50 (DLD-1 [1]) | IC50 (HCT-116) [µmol] | also measured
1 | COc1cc(C=O)cc(Br)c1O | > 200 | – | –
2 | CCCOCc1cc(Br)c(O)c(O)c1Br | 1.72 | 0.8 | Activity (DLD-1 [2]): 60.56%; Activity (DLD-1 [3]): 9.95%; Activity (DLD-1 [4]): 25.65%; IC50 (DLD-1 [5]): 2.71 µmol; Activity (DLD-1 [6]): 19.65%; IC50 (DLD-1 [7]): 79.76 µmol; Activity (DLD-1 [8]): 42.21%; IC50 (DLD-1 [9]): 77.98 µmol; Activity (DLD-1 [10]): 56.4%; Activity (DLD-1 [11]): 33.65%; Activity (DLD-1 [12]): Active; Activity (DLD-1 [13]): 19.79%; Activity (DLD-1 [14]): 32.14%
3 | O=Cc1cc(Br)c(O)c(O)c1Br | 31 | – | –
4 | O=Cc1cc(O)c(O)c(Br)c1Br | 30.9 | – | –
5 | O=Cc1cc(O)c(O)c(Br)c1 | 27.9 | – | –
6 | COCc1cc(Br)c(O)c(O)c1Br | 7.27 | 3.48 | –
7 | CCCOCc1cc(O)c(O)c(Br)c1 | 26.3 | – | –
8 | OCc1cc(Br)c(O)c(O)c1Br | 15 | 21.4 | –
9 | CCOCc1cc(O)c(O)c(Br)c1Br [ETHYL LANOSOL] | 13.5 | 2.51 | –
10 | CCOCc1cc(O)c(O)c(Br)c1 | 35.1 | – | –
11 | OCc1cc(O)c(O)c(Br)c1 | 51.5 | – | –
12 | Oc1c(O)c(Br)c(Br)c(Br)c1Br [TETRABROMOCATECHOL] | 6.43 | 8.75 | –
13 | CCCOCc1cc(O)c(O)c(Br)c1Br | 12.4 | 1.32 | –
14 | OCc1cc(O)c(O)c(Br)c1Br [LANOSOL] | – | 20.4 | –
15 | COCc1cc(O)c(O)c(Br)c1 | 35.3 | – | –
16 | O=c1[nH]cc(F)c(=O)[nH]1 [FLUOROURACIL] | – | 4.93 | –
17 | CCOCc1cc(Br)c(O)c(O)c1Br | 7.15 | 1.54 | –
18 | COCc1cc(O)c(O)c(Br)c1Br | – | 14.1 | –
